Source: ChEMBL document CHEMBL1268915, “Optimization of a series of dipeptides with a P3 threonine residue as non-covalent inhibitors of the chymotrypsin-like activity of the human 20S proteasome” (Bioorg Med Chem Lett, 2010)
Activity calls are given as the source filed them. The rule behind the calls is not given here.

Columns and labels:
Homo sapiens [1] = species on record: Homo sapiens; assay: Inhibition of human chymotrypsin at 100 uM
[2] = biological target: T1, Coagulation factor XII (Homo sapiens) (UniProt P00748); assay: Inhibition of human coagulation factor beta 12a at 100 uM
T1 sequence (whole entry): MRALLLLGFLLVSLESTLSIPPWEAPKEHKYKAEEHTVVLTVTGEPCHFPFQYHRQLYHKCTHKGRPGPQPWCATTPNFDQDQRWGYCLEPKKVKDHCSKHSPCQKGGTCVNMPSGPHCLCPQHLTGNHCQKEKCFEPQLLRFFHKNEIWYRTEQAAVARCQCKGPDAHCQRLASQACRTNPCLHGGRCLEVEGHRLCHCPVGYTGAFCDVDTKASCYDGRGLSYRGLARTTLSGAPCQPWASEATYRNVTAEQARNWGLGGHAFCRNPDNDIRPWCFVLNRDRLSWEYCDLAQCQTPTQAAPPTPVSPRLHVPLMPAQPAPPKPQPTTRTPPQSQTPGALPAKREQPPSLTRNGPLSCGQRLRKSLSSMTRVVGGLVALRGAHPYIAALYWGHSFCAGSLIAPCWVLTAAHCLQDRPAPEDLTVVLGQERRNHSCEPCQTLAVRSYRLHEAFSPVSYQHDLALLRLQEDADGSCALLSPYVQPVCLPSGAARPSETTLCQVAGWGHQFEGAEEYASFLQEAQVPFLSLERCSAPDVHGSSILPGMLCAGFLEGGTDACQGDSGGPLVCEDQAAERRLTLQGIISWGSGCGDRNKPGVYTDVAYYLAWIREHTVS

[3] = Cytotoxicity against human Calu6 cells assessed as cellular ATP level after 72 hrs by luminescence-based ATPlite assay; format: cell-based, Calu-6; details: read-out: LC50
Outline: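 Calu6 cells, 2000 per well, incubated with compound for 72 h. Viability read as cellular ATP by luminescence (ATPlite). Values are means of at least three independent experiments.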

Trypsin (Homo sapiens) = Trypsin (Homo sapiens) (UniProt P07477+P07478+P35030); assay: Inhibition of human trypsin at 100 uM; format: protein assay
[4] = Inhibition of chymotrypsin-like activity of human 20s proteasome beta2 subunit in human erythrocyte assessed as hydrolysis of Ac-WLA-AMC fluorogenic substrate
[5] = biological target: Prothrombin (Homo sapiens) (UniProt P00734); assay: Inhibition of human thrombin at 100 uM
[6] = Inhibition of chymotrypsin-like activity of human 20s proteasome beta-1 subunit in human erythrocyte assessed as hydrolysis of Ac-WLA-AMC fluorogenic substrate
[7] = biological target: Plasminogen (Homo sapiens) (UniProt P00747); assay: Inhibition of human plasmin at 100 uM
[8] = Binding affinity to chymotrypsin-like activity of 20S proteasome
[9] = biological target: Procathepsin L (Homo sapiens) (UniProt P07711); assay: Inhibition of human cathepsin L at 100uM
[10] = biological target: Cathepsin B (Homo sapiens) (UniProt P07858); assay: Inhibition of human cathepsin B at 100uM
Homo sapiens [11] = species on record: Homo sapiens; assay: Inhibition of human elastase at 100 uM
[12] = biological target: Tissue-type plasminogen activator (Homo sapiens) (UniProt P00750); assay: Inhibition of tissue plasminogen activator at 100 uM
[13] = (§1) Inhibition of TNF-alpha-induced NF-kappaB activation in human HEK293 cells after 3 hrs by luciferase reporter gene assay; format: cell-based; details: HEK293, 3 h
Outline: (§2)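 NF-κB-luciferase reporter in HEK293 cells (10,000 per well). Cells were pre-incubated with compound for 1 h, then stimulated with 10 ng/ml TNF-α for 3 h with compound still present. IC50 and percentage inhibition were reported as means of at least three independent experiments.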

HEK293 = assay: as §1; format: cell-based; parameters: concentration or dose not given beside the values; details: dose or concentration not given here; outline: as §2
[14] = biological target: T2, Calpain-1 catalytic subunit (Homo sapiens) (UniProt P07384); assay: Inhibition of human calpain 1 at 100 uM
T2 sequence (whole entry): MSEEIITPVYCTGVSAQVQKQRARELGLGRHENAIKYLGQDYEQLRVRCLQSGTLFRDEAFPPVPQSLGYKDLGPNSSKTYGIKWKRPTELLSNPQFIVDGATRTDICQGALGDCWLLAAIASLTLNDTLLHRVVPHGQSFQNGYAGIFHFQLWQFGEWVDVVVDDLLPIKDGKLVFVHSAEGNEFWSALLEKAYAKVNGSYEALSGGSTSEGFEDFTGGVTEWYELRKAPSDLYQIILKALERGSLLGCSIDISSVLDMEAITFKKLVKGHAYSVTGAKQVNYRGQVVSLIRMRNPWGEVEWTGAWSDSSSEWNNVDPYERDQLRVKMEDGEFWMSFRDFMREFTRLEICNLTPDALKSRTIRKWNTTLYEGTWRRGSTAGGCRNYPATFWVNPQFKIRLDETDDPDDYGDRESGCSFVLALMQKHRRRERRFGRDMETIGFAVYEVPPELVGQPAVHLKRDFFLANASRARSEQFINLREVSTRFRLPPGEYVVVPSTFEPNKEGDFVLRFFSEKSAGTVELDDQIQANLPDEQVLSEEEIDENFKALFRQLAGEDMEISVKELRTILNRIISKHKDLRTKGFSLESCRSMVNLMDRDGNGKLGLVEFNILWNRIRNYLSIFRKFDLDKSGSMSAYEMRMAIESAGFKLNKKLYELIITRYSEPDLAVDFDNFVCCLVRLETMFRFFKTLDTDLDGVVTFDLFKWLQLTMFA

[15] = Inhibition of chymotrypsin-like activity of human 20s proteasome beta5 subunit in human erythrocyte assessed as hydrolysis of Ac-WLA-AMC fluorogenic substrate

Chain of Procathepsin L (Homo sapiens) (P07711 114-333 limits assumed): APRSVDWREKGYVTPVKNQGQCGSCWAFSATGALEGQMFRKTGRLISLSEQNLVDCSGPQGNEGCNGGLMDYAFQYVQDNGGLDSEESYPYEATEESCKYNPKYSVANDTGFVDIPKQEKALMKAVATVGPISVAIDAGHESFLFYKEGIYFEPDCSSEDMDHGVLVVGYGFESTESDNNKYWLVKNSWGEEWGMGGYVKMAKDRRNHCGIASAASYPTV
Chain of Tissue-type plasminogen activator (Homo sapiens) (P00750 36-562 limits assumed): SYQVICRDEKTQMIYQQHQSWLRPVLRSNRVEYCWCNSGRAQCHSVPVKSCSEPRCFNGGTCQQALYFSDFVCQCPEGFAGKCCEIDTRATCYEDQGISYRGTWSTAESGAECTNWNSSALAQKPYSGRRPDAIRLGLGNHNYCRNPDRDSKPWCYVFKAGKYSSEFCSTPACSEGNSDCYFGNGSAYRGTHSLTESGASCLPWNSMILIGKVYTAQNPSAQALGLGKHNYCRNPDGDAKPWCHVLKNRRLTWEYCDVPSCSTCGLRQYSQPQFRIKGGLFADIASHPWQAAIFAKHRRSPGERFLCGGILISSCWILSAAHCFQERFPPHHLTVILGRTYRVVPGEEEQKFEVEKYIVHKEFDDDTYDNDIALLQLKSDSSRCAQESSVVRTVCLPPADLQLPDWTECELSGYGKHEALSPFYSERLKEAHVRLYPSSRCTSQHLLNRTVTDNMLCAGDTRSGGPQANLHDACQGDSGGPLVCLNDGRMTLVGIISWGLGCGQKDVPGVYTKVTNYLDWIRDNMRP
Chain of Plasminogen (Homo sapiens) (P00747 97-580 limits assumed): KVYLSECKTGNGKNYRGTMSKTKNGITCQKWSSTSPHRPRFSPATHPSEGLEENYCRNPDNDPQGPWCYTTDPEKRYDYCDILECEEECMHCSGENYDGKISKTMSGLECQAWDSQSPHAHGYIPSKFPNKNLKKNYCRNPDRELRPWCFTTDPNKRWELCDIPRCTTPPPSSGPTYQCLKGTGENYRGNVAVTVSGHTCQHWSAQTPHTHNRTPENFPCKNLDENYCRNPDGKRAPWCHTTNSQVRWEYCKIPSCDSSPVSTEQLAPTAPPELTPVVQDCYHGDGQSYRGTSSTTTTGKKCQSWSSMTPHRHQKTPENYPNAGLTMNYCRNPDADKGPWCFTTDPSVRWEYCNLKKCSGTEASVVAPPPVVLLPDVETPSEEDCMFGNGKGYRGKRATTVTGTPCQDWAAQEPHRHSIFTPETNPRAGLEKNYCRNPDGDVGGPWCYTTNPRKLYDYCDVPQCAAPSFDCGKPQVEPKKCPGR
Chain of Plasminogen (Homo sapiens) (P00747 581-810 limits assumed): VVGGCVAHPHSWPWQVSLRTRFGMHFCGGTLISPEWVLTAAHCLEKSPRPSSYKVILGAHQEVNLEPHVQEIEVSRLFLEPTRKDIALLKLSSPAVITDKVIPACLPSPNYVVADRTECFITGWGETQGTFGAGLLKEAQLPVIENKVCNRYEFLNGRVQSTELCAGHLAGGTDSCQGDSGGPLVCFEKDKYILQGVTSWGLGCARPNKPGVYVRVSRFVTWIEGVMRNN

## CC(C)C[C@H](NC(=O)[C@H](Cc1ccccc1)NC(=O)c1cnccn1)B(O)O [BORTEZOMIB]
Homo sapiens [1]
  inhibition: Active
[2]
  inhibition: Active
[3]
  CC50 at 72 h: 6.1 nM
Trypsin (Homo sapiens)
  inhibition: Active
[4]
  IC50: > 20000 nM
[5]
  inhibition: Active
[6]
  IC50: > 20000 nM
[7]
  inhibition: Active
[8]
  Ki: 0.55 nM
[9]
  inhibition: Active
[10]
  inhibition: Active
Homo sapiens [11]
  inhibition: Active
[12]
  inhibition: Active
[13]
  IC50: 10 nM
HEK293
  inhibition: 100%
[14]
  inhibition: Active

## Cc1ccc(CNC(=O)[C@H](CCc2ccccc2)NC(=O)[C@H](CCc2ccccc2)NC(=O)[C@H](CCc2ccccc2)NC(=O)c2cnc(C)cn2)cc1
Homo sapiens [1]
  inhibition: Active
[2]
  inhibition: Active
[3]
  CC50 at 72 h: 140 nM
[15]
  IC50: 16 nM
Trypsin (Homo sapiens)
  inhibition: Active
[4]
  IC50: > 20000 nM
[5]
  inhibition: Active
[6]
  IC50: > 20000 nM
[7]
  inhibition: Active
[9]
  inhibition: Active
[10]
  inhibition: Active
Homo sapiens [11]
  inhibition: Active
[12]
  inhibition: Active
[13]
  IC50: 47 nM
HEK293
  inhibition: 79%
[14]
  inhibition: Active
